Assay results: ChEMBL document CHEMBL2169847, “New tricks for an old natural product: discovery of highly potent evodiamine derivatives as novel antitumor agents by systemic structure-activity relationship analysis and biological evaluations” (J Med Chem, 2012)
Calls of active or inactive are those of the source. The calls are words filed in the database; no cut-off is given here.

Tests used:
Nucleic Acid [1] = test: Induction of DNA intercalation in Escherichia coli pBR322 DNA assessed as induction of supercoiled DNA at 1 ug/ml incubated for 15 mins by electrophoresis based Top1 unwinding assay; type: nucleic-acid assay
In short: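 pBR322 plasmid (0.25 μg) preincubated with 100 μM compound or 1 μg/mL ethidium bromide, 37 °C, 15 min, in Top1 buffer (35 mM Tris-HCl pH 8.0, 72 mM KCl, 5 mM MgCl2, 5 mM DTT, 5 mM spermidine, 0.1% BSA). 5 U Top1 then added for 60 min at 37 °C. Stopped with SDS and proteinase K (50 °C, 20 min), phenol/chloroform extracted, agarose gel.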

HCT-116 [2] = test: Antitumor activity against human HCT116 cells xenografted in BALB/C nude mouse assessed as tumor growth inhibition at 2 mg/kg, ip administered as a single dose on 17th day and measured on 30 to 33 days post implantation; type: functional, organism-based; design: dose 2 mg/kg
In short: (§1)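 Cells implanted subcutaneously in right axilla of nude mice; dosing began at tumor volume about 100−300 mm³ (day 17). Randomized, six mice per treatment group and eight controls; ip injection. Tumor volume by caliper, TV = 1/2 × a × b², with body weight every 4 days. Mice sacrificed day 30−33 and tumors removed. Mean SEM, Student's t test versus control.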

[3] = molecular target: T1, DNA topoisomerase 1 (Homo sapiens) (UniProt P11387); test: Inhibition of Top1 assessed as suppression of supercoiled pBR322 DNA relaxation measuring appearance of short DNA fragments at 100 uM incubated for 15 mins by electrophoresis method
T1 sequence (whole entry): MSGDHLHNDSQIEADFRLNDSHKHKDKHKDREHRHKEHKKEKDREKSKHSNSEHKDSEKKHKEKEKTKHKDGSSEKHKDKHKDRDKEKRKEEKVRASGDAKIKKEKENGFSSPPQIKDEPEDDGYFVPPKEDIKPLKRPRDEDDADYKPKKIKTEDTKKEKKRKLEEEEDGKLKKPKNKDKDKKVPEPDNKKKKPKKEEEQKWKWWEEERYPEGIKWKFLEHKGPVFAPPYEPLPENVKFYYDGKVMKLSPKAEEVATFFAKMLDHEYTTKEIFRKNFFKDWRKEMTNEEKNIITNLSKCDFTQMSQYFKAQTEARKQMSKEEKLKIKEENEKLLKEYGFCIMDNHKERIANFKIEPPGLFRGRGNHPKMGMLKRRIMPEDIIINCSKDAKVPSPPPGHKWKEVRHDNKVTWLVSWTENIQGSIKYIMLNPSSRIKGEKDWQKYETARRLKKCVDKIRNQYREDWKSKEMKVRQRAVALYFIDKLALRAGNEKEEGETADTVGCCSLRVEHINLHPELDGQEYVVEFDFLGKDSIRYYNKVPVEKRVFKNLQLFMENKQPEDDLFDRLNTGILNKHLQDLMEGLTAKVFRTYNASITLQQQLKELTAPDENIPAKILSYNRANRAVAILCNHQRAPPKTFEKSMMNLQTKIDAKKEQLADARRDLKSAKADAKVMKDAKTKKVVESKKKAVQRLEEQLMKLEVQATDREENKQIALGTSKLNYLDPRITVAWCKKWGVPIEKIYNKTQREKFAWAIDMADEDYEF

[4] = molecular target: T1, DNA topoisomerase 1 (Homo sapiens); test: Inhibition of Top1 assessed as stabilization of Top1-pUC19 DNA cleavage complex measuring increase of nicked DNA at 100 uM incubated for 15 mins by electrophoresis method
A549 [5] = test: Induction of apoptosis in human A549 cells assessed as change in cell morphology at 5 uM incubated for 48 hrs by immunostaining based light microscopy; type: functional
In short: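 A549 cells exposed to 5 μM compound, or DMSO, for 48 h. Morphology judged under a light microscope.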

Mus musculus [6] = test: Toxicity in BALB/C nude mouse xenografted with human HCT116 cells assessed as reduction in body weight at 2 mg/kg, ip administered as a single dose on 17th day and measured on 30 to 33 days post implantation; type: organism-based, HCT-116; design: dose 2 mg/kg, route intraperitoneal; settings: in vivo; in short: as §1
HCT-116 [7] = test: Cytotoxicity against human HCT116 cells incubated for 72 hrs by MTT assay; type: functional; settings: HCT-116, 72 h
In short: (§2)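 MTT assay. Cells seeded at 5 × 10³/well and grown 24 h at 37 °C, 5% CO₂. Compounds added at several concentrations in triplicate wells, with 0.1% DMSO control, for 72 h. MTT then added for 4 h, formazan dissolved in DMSO, and absorbance read at 570 nm. GI₅₀ by Logit method; three experiments.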

MDA-MB-435 = test: Cytotoxicity against human MDA-MB-435 cells incubated for 72 hrs by MTT assay; type: functional; settings: MDA-MB-435, 72 h; in short: as §2
[8] = molecular target: T1, DNA topoisomerase 1 (Homo sapiens); test: Inhibition of Top1 assessed as suppression of supercoiled pBR322 DNA relaxation measuring appearance of short DNA fragments at 50 uM incubated for 15 mins by electrophoresis method
A549 [9] = test: Cytotoxicity against human A549 cells incubated for 72 hrs by MTT assay; type: functional; settings: A549, 72 h; in short: as §2
Nucleic Acid [10] = test: Induction of DNA intercalation in Escherichia coli pBR322 DNA assessed as induction of supercoiled DNA at 100 uM incubated for 15 mins by electrophoresis based Top1 unwinding assay; type: nucleic-acid assay
[11] = molecular target: DNA topoisomerase 2-alpha (Homo sapiens) (UniProt P11388); test: Inhibition of human Top2alpha assessed as stabilization of Top2-pBr322 DNA cleavage complex measuring linear DNA formation at 100 uM incubated for 20 mins by electrophoresis method
Chain of DNA topoisomerase 2-alpha (Homo sapiens) (P11388 whole entry): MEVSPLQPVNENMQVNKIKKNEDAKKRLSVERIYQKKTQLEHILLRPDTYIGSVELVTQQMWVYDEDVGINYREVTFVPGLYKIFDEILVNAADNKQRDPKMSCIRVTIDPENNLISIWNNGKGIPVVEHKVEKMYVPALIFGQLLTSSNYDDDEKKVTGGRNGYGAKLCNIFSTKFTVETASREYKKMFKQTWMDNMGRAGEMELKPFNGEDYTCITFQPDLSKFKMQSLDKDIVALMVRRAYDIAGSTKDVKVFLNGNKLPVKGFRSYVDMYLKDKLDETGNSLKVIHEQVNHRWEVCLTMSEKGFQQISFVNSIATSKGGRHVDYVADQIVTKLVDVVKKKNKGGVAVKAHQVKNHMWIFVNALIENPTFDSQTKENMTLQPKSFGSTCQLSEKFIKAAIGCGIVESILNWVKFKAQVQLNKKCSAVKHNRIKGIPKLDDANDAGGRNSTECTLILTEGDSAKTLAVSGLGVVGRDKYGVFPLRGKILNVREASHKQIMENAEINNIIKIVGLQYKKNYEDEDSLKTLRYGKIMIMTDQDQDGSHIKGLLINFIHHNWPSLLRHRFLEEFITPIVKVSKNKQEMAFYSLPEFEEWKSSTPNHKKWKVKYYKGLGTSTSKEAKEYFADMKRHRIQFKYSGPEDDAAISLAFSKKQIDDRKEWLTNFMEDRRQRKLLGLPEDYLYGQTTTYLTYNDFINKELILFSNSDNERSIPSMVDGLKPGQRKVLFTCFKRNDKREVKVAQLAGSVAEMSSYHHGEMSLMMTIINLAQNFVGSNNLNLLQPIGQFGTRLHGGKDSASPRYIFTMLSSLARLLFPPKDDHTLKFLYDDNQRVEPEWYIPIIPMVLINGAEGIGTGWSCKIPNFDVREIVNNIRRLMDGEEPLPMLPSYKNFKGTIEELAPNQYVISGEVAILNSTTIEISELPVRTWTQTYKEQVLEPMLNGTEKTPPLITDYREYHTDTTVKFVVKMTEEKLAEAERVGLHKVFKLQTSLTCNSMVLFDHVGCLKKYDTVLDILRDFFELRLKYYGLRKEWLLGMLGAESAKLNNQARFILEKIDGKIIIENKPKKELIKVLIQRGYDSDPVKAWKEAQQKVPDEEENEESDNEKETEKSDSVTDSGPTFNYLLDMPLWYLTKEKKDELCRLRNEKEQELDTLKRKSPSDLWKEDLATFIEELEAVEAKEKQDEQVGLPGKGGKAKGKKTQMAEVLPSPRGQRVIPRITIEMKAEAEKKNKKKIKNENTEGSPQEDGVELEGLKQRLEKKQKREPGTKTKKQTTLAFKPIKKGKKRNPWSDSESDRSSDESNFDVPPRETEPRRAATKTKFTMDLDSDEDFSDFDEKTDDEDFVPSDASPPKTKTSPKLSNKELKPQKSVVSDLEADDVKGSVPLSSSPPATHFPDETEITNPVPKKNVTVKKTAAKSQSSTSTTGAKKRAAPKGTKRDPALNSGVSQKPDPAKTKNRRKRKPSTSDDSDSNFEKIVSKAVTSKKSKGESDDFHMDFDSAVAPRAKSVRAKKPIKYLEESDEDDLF
In short: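 Top2α drug screening kit with 8 units hTop2α and pBR322 plasmid. After reaction, proteinase K (200 μg/mL final) 20 min at 50 °C. Electrophoresis in TAE with 0.5 μg/mL ethidium bromide to resolve nicked, linear, relaxed and supercoiled forms.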

Nucleic Acid [12] = test: Binding affinity at calf thymus DNA at 50 uM after 20 mins by UV/vis absorbance titration based assay; type: nucleic-acid assay; settings: Bos taurus
In short: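 ct-DNA in DPBS pH 7.4, concentration set by A260 (13200 M⁻¹/cm per bp). Compounds at 50 μM in DPBS with 1% DMSO, with or without ct-DNA 0−100 μM. After 20 min equilibration at room temperature, absorption spectra recorded over 220−400 nm in a microplate reader. Hypochromic or bathochromic shifts taken as the sign of binding.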

Nucleic Acid [13] = test: Binding affinity at calf thymus DNA minor groove assessed as displacement of Hoechst 33258 dye incubated for 20 mins by microplate reader based assay; type: nucleic-acid assay; settings: Bos taurus
A549 [14] = test: Induction of apoptosis in human A549 cells at 5 uM incubated for 48 hrs by flow cytometry (reference value: 0.43%); type: functional
CNE = test: Cytotoxicity against human CNE cells incubated for 72 hrs by MTT assay; type: functional; in short: as §2
ZR-75-30 = test: Cytotoxicity against human ZR75-30 cells incubated for 72 hrs by MTT assay; type: functional; settings: ZR-75-30, 72 h; in short: as §2
[15] = Cytotoxicity against human KYSE-150 cells incubated for 72 hrs by MTT assay; type: functional; settings: KYSE-150, 72 h; in short: as §2
[16] = molecular target: T1, DNA topoisomerase 1 (Homo sapiens); test: Inhibition of Top1 assessed as suppression of supercoiled pBR322 DNA relaxation measuring appearance of short DNA fragments at 500 uM incubated for 15 mins by electrophoresis method
A549 [17] = test: Antitumor activity against human A549 cells xenografted in BALB/C nude mouse assessed as tumor growth inhibition at 1 mg/kg, ip for 13 days measured on 30 to 33 days post implantation; type: functional, organism-based; design: dose 1 mg/kg; in short: as §1
Mus musculus [18] = test: Toxicity in BALB/C nude mouse xenografted with human A549 cells assessed as reduction in body weight at 1 mg/kg, ip for 13 days measured on 30 to 33 days post implantation; type: organism-based; design: dose 1 mg/kg, route intraperitoneal; settings: in vivo; in short: as §1
[19] = molecular target: DNA topoisomerase 2-alpha (Homo sapiens) (UniProt P11388); test: Inhibition of human Top2alpha assessed as suppression of supercoiled pBR322 DNA relaxation at 50 uM incubated for 30 mins by electrophoresis method
[20] = Toxicity in mouse; type: organism-based; settings: in vivo
HL-60 = test: Cytotoxicity against human HL60 cells incubated for 72 hrs by MTT assay; type: functional; settings: HL-60, 72 h; in short: as §2
U2OS = test: Cytotoxicity against human U2OS cells incubated for 72 hrs by MTT assay; type: functional; in short: as §2
[21] = molecular target: DNA topoisomerase 2-alpha (Homo sapiens) (UniProt P11388); test: Inhibition of human Top2alpha assessed as suppression of supercoiled pBR322 DNA relaxation at 50 uM incubated for 30 mins in presence of excess ATP level by electrophoresis method
SAOS-2 = test: Cytotoxicity against human Saos2 cells incubated for 72 hrs by MTT assay; type: functional; settings: SAOS-2, 72 h; in short: as §2
HepG2 = test: Cytotoxicity against human HepG2 cells incubated for 72 hrs by MTT assay; type: functional; settings: HepG2, 72 h; in short: as §2
PANC-1 = test: Cytotoxicity against human PANC1 cells incubated for 72 hrs by MTT assay; type: functional; settings: PANC-1, 72 h; in short: as §2
PC-3 = test: Cytotoxicity against human PC3 cells incubated for 72 hrs by MTT assay; type: functional; settings: PC-3, 72 h; in short: as §2

CC[n+]1c(-c2ccccc2)c2cc(N)ccc2c2ccc(N)cc21
Activity (Nucleic Acid [1]): Active

CN1c2ccc(N)cc2C(=O)N2CCc3c([nH]c4ccc(O)cc34)C21 (stereo unspecified)
TGI (HCT-116 [2]): Active
inhibition [3]: Active
inhibition [4]: Active
Activity (A549 [5]): Active
Activity (Mus musculus [6]): Non-toxic
GI50 (HCT-116 [7]): 7 nM
GI50 (MDA-MB-435): 7 nM
inhibition [8]: Active
GI50 (A549 [9]): 4000 nM
Activity (Nucleic Acid [10]): inactive
inhibition [11]: inactive
Activity (Nucleic Acid [12]): inactive
Activity (Nucleic Acid [13]): inactive
Activity (A549 [14]): 14.48%

CN1c2ccc(F)cc2C(=O)N2CCc3c([nH]c4ccc(O)cc34)[C@H]21
GI50 (CNE): 8110 nM
GI50 (ZR-75-30): 3 nM
GI50 [15]: 3 nM
GI50 (HCT-116 [7]): 3.6 nM
GI50 (A549 [9]): 3.7 nM

CN1c2ccccc2C(=O)N2CCc3c([nH]c4ccccc34)[C@@H]21 [EVODIAMINE]
inhibition [3]: inactive
GI50 (HCT-116 [7]): 100000 nM
GI50 (MDA-MB-435): 20200 nM
GI50 (A549 [9]): 100000 nM
inhibition [16]: Active

CN1c2ccccc2C(=O)N2CCc3c([nH]c4ccc(O)cc34)C21 (stereo unspecified)
TGI (HCT-116 [2]): Active
inhibition [3]: Active
inhibition [4]: Active
TGI (A549 [17]): Active
Activity (A549 [5]): Active
Activity (Mus musculus [6]): Non-toxic
GI50 (HCT-116 [7]): < 3 nM
GI50 (MDA-MB-435): < 3 nM
Activity (Mus musculus [18]): Non-toxic
GI50 (A549 [9]): < 3 nM
inhibition [19]: Active
Activity (Nucleic Acid [10]): inactive
inhibition [11]: inactive
Activity (Nucleic Acid [12]): inactive
Activity (Nucleic Acid [13]): inactive
Activity (A549 [14]): 13.07%

CN1c2ccccc2C(=O)N2CCc3c([nH]c4ccccc34)[C@H]21 [EVODIAMINE]
LD50 [20]: 77.8 mg/kg

CN1c2ccc(F)cc2C(=O)N2CCc3c([nH]c4ccc(O)cc34)[C@@H]21
GI50 (CNE): 5880 nM
GI50 (ZR-75-30): 1750 nM
GI50 [15]: 1230 nM
GI50 (HCT-116 [7]): 11 nM
GI50 (A549 [9]): 4.6 nM

CN1c2ccc(F)cc2C(=O)N2CCc3c([nH]c4ccccc34)C21 (stereo unspecified)
inhibition [3]: Active
GI50 (HL-60): < 3 nM
GI50 (U2OS): 129000 nM
TGI (A549 [17]): Active
inhibition [21]: inactive
GI50 (HCT-116 [7]): < 3 nM
GI50 (MDA-MB-435): < 3 nM
GI50 (SAOS-2): 205000 nM
Activity (Mus musculus [18]): Non-toxic
GI50 (A549 [9]): < 3 nM
GI50 (HepG2): 188000 nM
GI50 (PANC-1): 1700 nM
inhibition [19]: Active
GI50 (PC-3): 34200 nM
